Data: ChEMBL document CHEMBL1137349, “Selective angiotensin II AT2 receptor agonists: arylbenzylimidazole structure-activity relationships” (J Med Chem, 2006)
Activity calls are given as the source filed them. The rule behind the calls is not given here.

How the values were obtained:
[1] = biological target: Type-1 angiotensin II receptor (Rattus norvegicus) (UniProt P25095); assay: Displacement of [125I]Ang2 from AT1 receptor in rat liver membrane
[2] = tested on: NG108-15; assay: Induction of neurite growth in NG108-15 cells at 0.1 uM after 3 days; type: functional, cell-based
Outline: (§1)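 NG108-15 cells, which express only AT2, were plated at 4 × 10⁴ cells per 35 mm dish and grown 3 days with or without 0.1 µM agonist, with Ang II as reference. Micrographs were taken under phase contrast. Cells with at least one neurite longer than the cell body were scored positive, as a percentage of 50–100 total cells.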

[3] = tested on: NG108-15; assay: Induction of NG108-15 cell death at 1 uM; type: functional, cell-based
Outline: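 NG108-15 neuroblastoma × glioma hybrid cells plated at 4 × 10⁴ cells per 35 mm dish and cultured 3 days with test agent across 1 pM to 1 µM. Cells were then examined by phase contrast microscopy and micrographs taken to assess cell death.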

[4] = tested on: NG108-15; assay: Induction of neurite growth in NG108-15 cells at 0.1 uM after 3 days in presence of PD-123319; type: functional, cell-based
Outline: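 Here the 0.1 µM agonist was co-incubated with 1 µM of the AT2 antagonist PD 123,319 for 3 days. NG108-15 cells were plated at 4 × 10⁴ per 35 mm dish. The percentage of cells bearing a neurite longer than the cell body was counted from phase-contrast micrographs of 50–100 cells.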

[5] = tested on: NG108-15; assay: Induction of neurite growth in NG108-15 cells relative to control; type: functional, cell-based
Outline: as §1

| Compound | Ki [1] | other results |
| --- | --- | --- |
| CCCCOC(=O)NS(=O)(=O)c1ccc(OCCCC)cc1-c1ccc(Cn2ccnc2)cc1 | – | Activity [2]: Active; Activity [3]: Active; Activity [4]: inactive |
| CCCCOC(=O)NS(=O)(=O)c1sc(CCC)cc1-c1ccc(Cn2ccnc2)cc1 | – | Activity [2]: Active; Activity [3]: Active; Activity [4]: inactive |
| Cc1cc(Cn2cnc3c2C[C@@H](C(=O)O)N(C(=O)C(c2ccccc2)c2ccccc2)C3)ccc1N(C)C | – | Activity [5]: inactive |
| CC(C)Cc1cc(-c2ccc(Cn3ccnc3)cc2)c(S(=O)(=O)NC(=O)OC(C)(C)C)s1 | > 10 µM | – |
| CC(C)Cc1cc(-c2ccc(Cn3ccnc3)cc2)c(S(=O)(=O)NC(=O)OC(C)C)s1 | > 10 µM | – |
| CCCCOC(=O)NS(=O)(=O)c1sc(CCCC)cc1-c1ccc(Cn2ccnc2)cc1 | > 10 µM | – |
| CCCCOC(=O)NS(=O)(=O)c1ccc(CCCC)cc1-c1ccc(Cn2ccnc2)cc1 | > 10 µM | – |

More lines, main results first:

| Ki [1] | Compound | other results |
| --- | --- | --- |
| > 10 µM | CCCCN(C)C(=O)NS(=O)(=O)c1sc(CC(C)C)cc1-c1ccc(Cn2ccnc2)cc1 | – |
| > 10 µM | CCCCS(=O)(=O)NS(=O)(=O)c1sc(CC(C)C)cc1-c1ccc(Cn2ccnc2)cc1 | – |
| > 10 µM | CCCCS(=O)(=O)NC(=O)c1sc(CC(C)C)cc1-c1ccc(Cn2ccnc2)cc1 | – |
| > 10 µM | CCCCOC(=O)NS(=O)(=O)c1ccc(OC(C)C)cc1-c1ccc(Cn2ccnc2)cc1 | – |
| > 10 µM | CCCCc1ccc(S(=O)(=O)NC(=O)OCC)c(-c2ccc(Cn3ccnc3)cc2)c1 | – |
| > 10 µM | COCCOC(=O)NS(=O)(=O)c1sc(CC(C)C)cc1-c1ccc(Cn2ccnc2)cc1 | – |
